The text below walks through data of ChEMBL document CHEMBL2390862, “Enmein-type diterpenoid analogs from natural kaurene-type oridonin: Synthesis and their antitumor biological evaluation” (Eur J Med Chem, 2013).

In general, IC50 refers to the concentration that gives 50% inhibition. The low end stands for higher potency, the high end for lower potency.

What all share (type): functional, cell-based
One test concerns Bel-7402. Kind of test: Cytotoxicity against human Bel7402 cells after 72 hrs by MTT assay. The settings on record: Bel-7402, 72 h. The procedure, abridged:
(§1)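 K562, CaEs-17, Bel-7402 and MGC-803 cells in log phase seeded at 5 × 10⁴ cells/mL, incubated with or without test compounds at 37 °C, 5% CO₂; after 72 h MTT (5 mg/mL stock) added for 4 h, formazan dissolved in DMSO, OD read at 490 nm. Negative reference 0.1% DMSO, Taxol positive control. IC50 as mean ± S.D. of three independent experiments.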

A further test has as its system K562. Kind of test: Cytotoxicity against human K562 cells after 72 hrs by MTT assay. The settings on record: K562, 72 h. The procedure, abridged: as §1
The subject of another test is MGC-803. Kind of test: Cytotoxicity against human MGC803 cells after 72 hrs by MTT assay. The following applies: MGC-803, 72 h. Put shortly:
as §1
(Tetrazolium dyes change colour on reduction, which living cells bring about.)

Test [1] can be described thus: Cytotoxicity against human CaEs17 cells after 72 hrs by MTT assay. The settings on record: CaEs17, 72 h. Put shortly: as §1

For the molecule `C=C1C(=O)[C@@]23C(=O)O[C@H]4CCC(C)(C)[C@H]5[C@H](O)OC[C@@]45[C@@H]2CC[C@@H]1[C@H]3OC(=O)c1ccccc1Cl`, the IC50 is 0.85 µM with Bel-7402, 0.22 µM with K562, 0.8 µM with MGC-803 and 0.6 µM in test [1].
Taken in the same sequence, the figures for `C=C1C(=O)[C@@]23C(=O)O[C@H]4CCC(C)(C)[C@H]5[C@H](O)OC[C@@]45[C@@H]2CC[C@@H]1[C@H]3OC(=O)c1ccc([N+](=O)[O-])cc1` were 1.01 µM, 0.26 µM, 0.64 µM and 0.58 µM.
Taken in the same sequence, the figures for `C=C1C(=O)[C@@]23C(=O)O[C@H]4CCC(C)(C)[C@H]5[C@H](O)OC[C@@]45[C@@H]2CC[C@@H]1[C@H]3OC(=O)CC` were 1.53 µM, 1.02 µM, 1.56 µM and 1.21 µM.
The matching figures for `C=C1C(=O)[C@@]23C(=O)O[C@H]4CCC(C)(C)[C@H]5[C@H](O)OC[C@@]45[C@@H]2CC[C@@H]1[C@H]3OC(=O)c1ccc(OC)cc1`: 1.79 µM, 0.69 µM, 3.33 µM and 2.71 µM.
Take `C=C1C(=O)[C@@]23C(=O)O[C@H]4CCC(C)(C)[C@H]5[C@H](O)OC[C@@]45[C@@H]2CC[C@@H]1[C@H]3OC(=O)c1ccc(C)cc1`: the IC50 with Bel-7402 was determined as 1.01 µM; with K562, 0.14 µM; with MGC-803 it was 0.61 µM; in test [1] it was 0.45 µM.
In turn, `CC(=O)O[C@H]1C(=O)[C@@]2(C)[C@H]([C@H](OC(=O)c3ccccc3)[C@]3(O)C[C@H](OC(=O)[C@H](O)[C@@H](NC(=O)c4ccccc4)c4ccccc4)C(C)=C1C3(C)C)[C@]1(OC(C)=O)CO[C@@H]1C[C@@H]2O` [PACLITAXEL] had an IC50 in test [1] of 0.43 µM.
Regarding `C=C1C(=O)[C@@]23C(=O)O[C@H]4CCC(C)(C)[C@H]5[C@H](O)OC[C@@]45[C@@H]2CC[C@@H]1[C@H]3OC(=O)c1ccccc1`, the IC50 worked out at 1.42 µM in the test with Bel-7402, 0.21 µM with K562, 0.93 µM with MGC-803 and 0.54 µM in test [1].
For the molecule `C=C1C(=O)[C@@]23C(=O)O[C@H]4CCC(C)(C)[C@H]5[C@H](O)OC[C@@]45[C@@H]2CC[C@@H]1[C@H]3OC(C)=O`, the IC50 was 1.97 µM with Bel-7402, 1.11 µM with K562, 1.99 µM with MGC-803 and 1.59 µM in test [1].
Regarding `C=C1C(=O)[C@@]23C(=O)O[C@H]4CCC(C)(C)[C@H]5[C@H](O)OC[C@@]45[C@@H]2CC[C@@H]1[C@H]3OC(=O)c1cc(F)c(F)c(F)c1F`, the IC50 was found to be 0.89 µM with Bel-7402, 1.04 µM in the test with K562, 1.24 µM in the test with MGC-803 and 1.89 µM in test [1].
Consider `C=C1C(=O)[C@@]23C(=O)O[C@H]4CCC(C)(C)[C@H]5[C@H](O)OC[C@@]45[C@@H]2CC[C@@H]1[C@H]3O`, for which the IC50 with MGC-803 came to 14.2 µM.
As to `C=C1C(=O)[C@@]23C(=O)O[C@H]4CCC(C)(C)[C@H]5[C@H](O)OC[C@@]45[C@@H]2CC[C@@H]1[C@H]3OC(=O)c1ccc(C(F)(F)F)cc1`, the IC50 was found to be 1.27 µM with Bel-7402, 0.37 µM with K562, 0.96 µM in the test with MGC-803 and 0.76 µM in test [1].
